Measured values published in ChEMBL document CHEMBL3232717 (J Med Chem, 2014).

How the values were obtained:
[1] = Plasma clearance in Sprague-Dawley rat at 1 mg/kg, iv and 2 mg/kg, po administered via gavage by LC-MS/MS analysis; assay type: ADME, organism-based
Outline: (§1)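 Male Sprague-Dawley rats, fasted overnight with water ad libitum and fed 4 h after dosing. TFA salt given as a saline solution, either 1 mg/kg iv via femoral-vein cannula (n = 2) or 2 mg/kg po by gavage (n = 3). EDTA blood taken at 5 min (iv only), 15 and 30 min, and 1, 2, 4, 6, 8, 24 and 48 h. Plasma protein-precipitated with acetonitrile and assayed by LC-MS/MS; noncompartmental analysis.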

[2] = Volume of distribution at steady state in Sprague-Dawley rat at 1 mg/kg, iv and 2 mg/kg, po administered via gavage by LC-MS/MS analysis; assay type: ADME, organism-based; conditions: in vivo, read-out: Vdss; outline: as §1
[3] = Terminal half life in Sprague-Dawley rat at 1 mg/kg, iv and 2 mg/kg, po administered via gavage by LC-MS/MS analysis; assay type: ADME, organism-based; conditions: in vivo, read-out: beta t1/2 (converted); outline: as §1
[4] = Cmax in Sprague-Dawley rat at 2 mg/kg, po administered via gavage by LC-MS/MS analysis; assay type: ADME, organism-based; parameters: dose 2 mg/kg, route oral; conditions: in vivo; outline: as §1
[5] = Tmax in Sprague-Dawley rat at 1 mg/kg, iv and 2 mg/kg, po administered via gavage by LC-MS/MS analysis; assay type: ADME, organism-based; conditions: in vivo; outline: as §1
[6] = Oral bioavailability in Sprague-Dawley rat at 2 mg/kg administered via gavage by LC-MS/MS analysis; assay type: ADME, organism-based; conditions: in vivo; outline: as §1
[7] = system: Rattus norvegicus; assay: Dose normalized AUC in Sprague-Dawley rat at 1 mg/kg, iv and 2 mg/kg, po administered via gavage by LC-MS/MS analysis; assay type: ADME, organism-based; conditions: in vivo; outline: as §1
[8] = Volume of distribution at steady state in beagle dog at 1 mg/kg, iv and 2 mg/kg, po administered via gavage by LC-MS/MS analysis; assay type: ADME, organism-based, Canis lupus familiaris; conditions: in vivo, read-out: Vdss
Outline: (§2)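 Beagle dogs, fasted overnight with water ad libitum and fed 4 h postdose. TFA salt in saline given 1 mg/kg iv via cephalic vein (n = 2) or 2 mg/kg by gastric gavage (n = 2). EDTA blood drawn at 5 min (iv only), 15 and 30 min, and 1, 2, 4, 6, 8, 24, 30, 48 and 72 h. Acetonitrile-precipitated plasma quantified by LC-MS/MS; parameters derived noncompartmentally.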

[9] = Cmax in beagle dog at 2 mg/kg, po administered via gavage by LC-MS/MS analysis; assay type: ADME, organism-based, Canis lupus familiaris; parameters: dose 2 mg/kg, route oral; conditions: in vivo; outline: as §2
[10] = Tmax in beagle dog at 1 mg/kg, iv and 2 mg/kg, po administered via gavage by LC-MS/MS analysis; assay type: ADME, organism-based, Canis lupus familiaris; conditions: in vivo; outline: as §2
[11] = system: Canis familiaris; assay: Dose normalized AUC in beagle dog at 1 mg/kg, iv and 2 mg/kg, po administered via gavage by LC-MS/MS analysis; assay type: ADME, organism-based, Canis lupus familiaris; conditions: in vivo; outline: as §2
[12] = in vivo; conditions: beagle, dog, plasma, iv, 1 mg/kg
[13] = in vivo; conditions: beagle, dog, po, 2 mg/kg
[14] = in vivo; conditions: beagle, dog
[15] = target: T1, Prolyl endopeptidase (Homo sapiens, UniProt P48147); assay: Inhibition of PEP (unknown origin)
T1 sequence (P48147 whole entry): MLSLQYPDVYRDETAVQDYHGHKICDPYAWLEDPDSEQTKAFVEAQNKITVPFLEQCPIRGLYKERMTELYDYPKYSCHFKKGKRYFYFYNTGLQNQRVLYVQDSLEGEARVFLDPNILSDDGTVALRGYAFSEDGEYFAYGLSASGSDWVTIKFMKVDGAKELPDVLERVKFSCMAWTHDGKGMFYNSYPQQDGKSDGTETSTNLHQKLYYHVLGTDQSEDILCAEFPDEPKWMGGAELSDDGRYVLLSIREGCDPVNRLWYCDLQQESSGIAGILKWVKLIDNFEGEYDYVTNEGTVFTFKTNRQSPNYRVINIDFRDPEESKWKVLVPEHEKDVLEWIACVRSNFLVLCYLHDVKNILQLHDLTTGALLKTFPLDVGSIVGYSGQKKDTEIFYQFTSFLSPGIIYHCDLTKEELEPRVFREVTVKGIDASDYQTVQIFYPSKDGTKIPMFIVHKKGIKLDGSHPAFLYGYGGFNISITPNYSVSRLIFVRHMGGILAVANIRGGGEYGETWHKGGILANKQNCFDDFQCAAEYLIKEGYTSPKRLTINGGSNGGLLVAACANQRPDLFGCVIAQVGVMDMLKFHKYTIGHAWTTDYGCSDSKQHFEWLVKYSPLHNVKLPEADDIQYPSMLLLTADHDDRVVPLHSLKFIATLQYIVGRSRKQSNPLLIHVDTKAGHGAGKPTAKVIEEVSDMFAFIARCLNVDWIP

[16] = target: Dipeptidyl peptidase 8 (Homo sapiens, UniProt Q6V1X1); assay: Inhibition of DPP8 (unknown origin)
Dipeptidyl peptidase 8, sequence (Q6V1X1 whole entry): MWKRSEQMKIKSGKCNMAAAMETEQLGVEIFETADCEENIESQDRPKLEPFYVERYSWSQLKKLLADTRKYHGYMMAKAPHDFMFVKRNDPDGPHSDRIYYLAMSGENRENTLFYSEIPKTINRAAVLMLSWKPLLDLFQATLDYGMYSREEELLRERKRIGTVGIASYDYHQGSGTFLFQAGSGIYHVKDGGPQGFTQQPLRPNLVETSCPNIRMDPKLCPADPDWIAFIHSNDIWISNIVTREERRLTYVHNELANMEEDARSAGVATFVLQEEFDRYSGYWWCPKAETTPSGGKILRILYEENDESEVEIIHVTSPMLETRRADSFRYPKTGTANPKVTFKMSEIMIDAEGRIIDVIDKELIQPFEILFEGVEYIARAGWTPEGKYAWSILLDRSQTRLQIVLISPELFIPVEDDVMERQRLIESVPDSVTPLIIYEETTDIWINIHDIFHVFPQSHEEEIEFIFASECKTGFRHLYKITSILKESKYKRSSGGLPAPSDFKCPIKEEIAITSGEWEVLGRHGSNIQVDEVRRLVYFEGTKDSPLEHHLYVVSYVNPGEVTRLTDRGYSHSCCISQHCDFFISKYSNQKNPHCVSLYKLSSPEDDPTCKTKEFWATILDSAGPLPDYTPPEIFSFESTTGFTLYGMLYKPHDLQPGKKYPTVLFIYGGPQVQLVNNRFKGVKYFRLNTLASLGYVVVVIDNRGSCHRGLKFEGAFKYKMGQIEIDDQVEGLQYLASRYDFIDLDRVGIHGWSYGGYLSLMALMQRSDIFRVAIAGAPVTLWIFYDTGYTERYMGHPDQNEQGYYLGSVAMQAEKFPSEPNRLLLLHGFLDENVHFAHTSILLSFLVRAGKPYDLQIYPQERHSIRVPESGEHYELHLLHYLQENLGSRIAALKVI

[17] = target: Dipeptidyl peptidase 9 (Homo sapiens, UniProt Q86TI2); assay: Inhibition of DPP9 (unknown origin)
Dipeptidyl peptidase 9, sequence (Q86TI2 whole entry): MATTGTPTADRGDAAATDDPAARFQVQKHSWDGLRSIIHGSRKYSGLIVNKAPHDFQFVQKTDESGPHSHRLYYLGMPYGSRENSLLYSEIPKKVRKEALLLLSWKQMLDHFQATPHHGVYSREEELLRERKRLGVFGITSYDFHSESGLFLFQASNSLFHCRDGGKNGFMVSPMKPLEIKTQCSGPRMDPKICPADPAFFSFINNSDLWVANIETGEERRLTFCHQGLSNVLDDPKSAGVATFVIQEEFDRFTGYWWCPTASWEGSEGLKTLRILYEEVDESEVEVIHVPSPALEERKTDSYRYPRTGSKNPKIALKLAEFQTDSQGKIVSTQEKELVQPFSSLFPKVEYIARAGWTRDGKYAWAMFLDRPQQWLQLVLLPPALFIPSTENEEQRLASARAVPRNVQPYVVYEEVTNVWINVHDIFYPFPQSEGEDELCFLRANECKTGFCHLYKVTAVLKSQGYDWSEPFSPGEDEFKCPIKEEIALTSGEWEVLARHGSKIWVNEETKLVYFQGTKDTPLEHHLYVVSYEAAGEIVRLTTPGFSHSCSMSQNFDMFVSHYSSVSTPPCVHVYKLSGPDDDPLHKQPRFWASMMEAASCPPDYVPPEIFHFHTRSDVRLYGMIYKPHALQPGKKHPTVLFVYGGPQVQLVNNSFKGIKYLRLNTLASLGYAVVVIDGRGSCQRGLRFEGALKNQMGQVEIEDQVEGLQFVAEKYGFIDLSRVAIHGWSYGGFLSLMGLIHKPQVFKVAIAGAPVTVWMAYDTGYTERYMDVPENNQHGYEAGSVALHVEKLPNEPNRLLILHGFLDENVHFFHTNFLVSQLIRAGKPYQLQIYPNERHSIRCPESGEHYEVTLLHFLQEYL

[18] = Inhibition of potassium channel IKr (unknown origin)
[19] = target: Voltage-dependent L-type calcium channel subunit alpha-1C (Homo sapiens, UniProt Q13936); assay: Inhibition of Cav1.2 (unknown origin)
[20] = target: Sodium channel protein type 5 subunit alpha (Homo sapiens, UniProt Q14524); assay: Inhibition of Nav1.5 (unknown origin)
Sodium channel protein type 5 subunit alpha, sequence (Q14524 whole entry): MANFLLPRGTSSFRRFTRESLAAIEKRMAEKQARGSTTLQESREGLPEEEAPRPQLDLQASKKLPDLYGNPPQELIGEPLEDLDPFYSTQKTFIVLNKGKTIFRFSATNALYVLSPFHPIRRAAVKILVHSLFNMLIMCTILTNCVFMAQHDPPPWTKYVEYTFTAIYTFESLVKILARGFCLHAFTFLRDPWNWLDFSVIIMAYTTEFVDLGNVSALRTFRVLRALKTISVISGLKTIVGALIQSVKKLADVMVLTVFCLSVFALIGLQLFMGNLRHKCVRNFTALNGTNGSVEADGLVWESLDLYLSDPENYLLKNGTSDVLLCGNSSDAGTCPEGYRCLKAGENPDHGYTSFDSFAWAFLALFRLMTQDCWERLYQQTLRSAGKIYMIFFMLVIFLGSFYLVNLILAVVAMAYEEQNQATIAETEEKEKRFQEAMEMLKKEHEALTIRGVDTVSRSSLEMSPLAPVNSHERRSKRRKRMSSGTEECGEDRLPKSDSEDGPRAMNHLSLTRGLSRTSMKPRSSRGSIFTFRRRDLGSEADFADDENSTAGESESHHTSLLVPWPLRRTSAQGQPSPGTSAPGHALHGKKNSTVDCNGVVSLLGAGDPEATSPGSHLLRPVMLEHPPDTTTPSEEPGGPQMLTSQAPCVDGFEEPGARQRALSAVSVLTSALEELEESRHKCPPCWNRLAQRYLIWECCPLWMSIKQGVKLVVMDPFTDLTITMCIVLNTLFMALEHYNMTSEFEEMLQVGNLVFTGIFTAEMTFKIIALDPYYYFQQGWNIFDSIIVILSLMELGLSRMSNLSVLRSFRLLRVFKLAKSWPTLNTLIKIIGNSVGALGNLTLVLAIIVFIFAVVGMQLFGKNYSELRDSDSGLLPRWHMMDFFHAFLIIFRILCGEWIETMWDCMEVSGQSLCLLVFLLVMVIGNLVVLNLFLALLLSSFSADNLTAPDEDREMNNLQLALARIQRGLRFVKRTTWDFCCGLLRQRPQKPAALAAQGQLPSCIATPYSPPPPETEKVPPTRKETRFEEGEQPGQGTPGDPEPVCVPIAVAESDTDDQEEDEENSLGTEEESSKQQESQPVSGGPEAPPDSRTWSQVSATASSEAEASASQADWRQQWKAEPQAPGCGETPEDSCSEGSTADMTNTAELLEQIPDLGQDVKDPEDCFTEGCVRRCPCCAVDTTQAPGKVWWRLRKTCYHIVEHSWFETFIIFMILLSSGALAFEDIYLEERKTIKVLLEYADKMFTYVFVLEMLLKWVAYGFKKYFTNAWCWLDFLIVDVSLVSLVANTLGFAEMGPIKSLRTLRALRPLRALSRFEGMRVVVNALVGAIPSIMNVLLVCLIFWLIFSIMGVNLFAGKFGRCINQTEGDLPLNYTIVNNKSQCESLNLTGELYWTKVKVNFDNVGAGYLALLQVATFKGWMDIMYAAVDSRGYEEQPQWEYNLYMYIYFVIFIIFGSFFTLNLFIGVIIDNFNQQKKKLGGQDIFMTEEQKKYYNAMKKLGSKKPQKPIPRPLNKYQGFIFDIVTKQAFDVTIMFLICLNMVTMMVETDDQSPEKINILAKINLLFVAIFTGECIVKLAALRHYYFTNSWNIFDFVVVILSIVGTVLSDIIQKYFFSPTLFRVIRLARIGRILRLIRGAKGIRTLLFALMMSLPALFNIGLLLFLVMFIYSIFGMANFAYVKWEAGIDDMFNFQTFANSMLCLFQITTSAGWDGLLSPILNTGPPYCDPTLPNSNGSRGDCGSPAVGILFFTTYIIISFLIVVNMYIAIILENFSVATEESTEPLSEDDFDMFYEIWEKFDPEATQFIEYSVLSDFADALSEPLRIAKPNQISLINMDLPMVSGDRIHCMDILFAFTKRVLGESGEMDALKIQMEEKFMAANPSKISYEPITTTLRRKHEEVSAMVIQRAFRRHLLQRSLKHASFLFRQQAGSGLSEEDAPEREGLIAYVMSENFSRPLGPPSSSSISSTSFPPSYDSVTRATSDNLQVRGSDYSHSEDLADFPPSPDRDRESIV
Outline: (§3)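 Cardiac ion channel panel run on PatchXpress, testing functional currents (hERG/IKr, INa, ICaL) up to 30 μM. IKr was additionally assessed by nonfunctional MK-499 displacement binding.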

[21] = system: Plasma; assay: Plasma concentration in mouse at 0.3 mg/kg, po; assay type: ADME, organism-based; parameters: dose 0.3 mg/kg, route oral; conditions: in vivo
Outline: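 Lean mice dosed orally 1 h before an oral dextrose challenge (OGTT); plasma drug concentration measured alongside plasma DPP-4 activity in the accompanying pharmacodynamic study.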

[22] = target: Dipeptidyl peptidase 4 (Mus musculus, UniProt P28843); assay: Inhibition of DPP4 in mouse plasma
Dipeptidyl peptidase 4, sequence (P28843 whole entry): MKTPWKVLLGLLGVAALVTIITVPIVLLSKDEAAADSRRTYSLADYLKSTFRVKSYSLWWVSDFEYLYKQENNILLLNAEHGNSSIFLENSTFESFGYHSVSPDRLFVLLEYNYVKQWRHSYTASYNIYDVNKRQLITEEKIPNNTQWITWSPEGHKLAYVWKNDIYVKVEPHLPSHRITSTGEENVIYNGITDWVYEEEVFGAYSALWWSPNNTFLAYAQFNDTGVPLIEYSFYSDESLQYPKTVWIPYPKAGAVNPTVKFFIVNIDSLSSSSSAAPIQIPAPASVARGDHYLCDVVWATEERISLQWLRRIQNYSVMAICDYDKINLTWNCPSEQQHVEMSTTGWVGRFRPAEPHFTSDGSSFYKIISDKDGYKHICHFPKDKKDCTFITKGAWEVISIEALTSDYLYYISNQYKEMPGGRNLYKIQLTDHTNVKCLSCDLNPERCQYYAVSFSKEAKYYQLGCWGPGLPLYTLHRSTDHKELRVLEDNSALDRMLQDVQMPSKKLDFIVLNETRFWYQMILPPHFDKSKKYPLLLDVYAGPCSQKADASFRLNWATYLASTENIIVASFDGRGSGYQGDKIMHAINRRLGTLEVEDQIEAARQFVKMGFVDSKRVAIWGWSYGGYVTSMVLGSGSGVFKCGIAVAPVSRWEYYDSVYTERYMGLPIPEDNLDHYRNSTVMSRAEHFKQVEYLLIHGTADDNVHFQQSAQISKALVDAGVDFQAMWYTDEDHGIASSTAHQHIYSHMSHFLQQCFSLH
Outline: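 Plasma DPP-4 inhibition measured in 50% mouse plasma; IC50 read-out.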

[23] = Unbound fraction in CD-1 mouse plasma at 1 to 100 uM; assay type: ADME, cell-free
Outline: (§4)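 Radiolabelled ([3H]) compound added to plasma at 1, 10 and 100 μM; mean percentage unbound reported for each species.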

[24] = Unbound fraction in Sprague-Dawley rat plasma at 1 to 100 uM; assay type: ADME, cell-free; outline: as §4
[25] = Unbound fraction in beagle dog plasma at 1 to 100 uM; assay type: ADME, cell-free, Canis lupus familiaris; outline: as §4
[26] = Unbound fraction in human plasma at 1 to 100 uM; assay type: ADME, cell-free; outline: as §4
[27] = Ratio of drug level in brain to plasma in CD-1 mouse
[28] = Ratio of drug level in brain to plasma in Sprague-Dawley rat
[29] = Ratio of drug level in brain to plasma in beagle dog
[30] = Ratio of drug level in brain to plasma in human
[31] = system: Salmonella typhimurium; assay: Genotoxicity in Salmonella typhimurium by Ames mutagenicity test; assay type: toxicity, organism-based; conditions: salmonella enterica subsp. enterica serovar typhimurium
[32] = target: Voltage-gated L-type calcium channel (Homo sapiens, UniProt Q13936+Q13698+Q01668+O60840); assay: Effect on L-type Ca2+ channel (unknown origin) up to 30 uM; outline: as §3
[33] = system: Rattus norvegicus; assay: Toxicity in rat assessed as mortality at 100 mg/kg/day, po for 14 days; assay type: organism-based; parameters: route oral; conditions: in vivo, 336 h
Outline: (§5)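 Exploratory 14-day oral safety study in male rats, dosed daily. Endpoints were mortality, physical signs observed over the dosing period, and clinical pathology parameters, including glucose and triglycerides.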

[34] = system: Rattus norvegicus; assay: Toxicity in rat assessed as physical signs at 100 mg/kg/day, po for 14 days; assay type: organism-based; parameters: route oral; conditions: in vivo, 336 h; outline: as §5
[35] = system: Rattus norvegicus; assay: Toxicity in rat assessed as decrease in glucose level at 100 mg/kg/day, po for 14 days; assay type: organism-based; parameters: route oral; conditions: in vivo, 336 h; outline: as §5
[36] = system: Rattus norvegicus; assay: Toxicity in rat assessed as decrease in triglyceride level at 100 mg/kg/day, po for 14 days; assay type: organism-based; parameters: route oral; conditions: in vivo, 336 h; outline: as §5
[37] = system: Rattus norvegicus; assay: Toxicity in rat assessed as decrease in cholesterol level at 100 mg/kg/day, po for 14 days; assay type: organism-based; parameters: route oral; conditions: in vivo, 336 h; outline: as §5
[38] = AUC (0 to 24 hrs) in rat at 100 mg/kg/day, po administered for 14 days; assay type: ADME, organism-based; parameters: dose 100 mg/kg/day, time < 24 hr, route oral; conditions: plasma
Outline: (§6)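 Exploratory 14-day oral safety study in male rats dosed at 100 mg/kg/day; AUC(0-24h), Cmax and Tmax determined.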

[39] = Cmax in rat at 100 mg/kg/day, po administered for 14 days; assay type: ADME, organism-based; parameters: dose 100 mg/kg/day, route oral; conditions: in vivo; outline: as §6
[40] = Tmax in rat at 100 mg/kg/day, po administered for 14 days; assay type: ADME, organism-based; parameters: route oral; conditions: in vivo; outline: as §6
[41] = target: Dipeptidyl peptidase 2 (Homo sapiens, UniProt Q9UHL4); assay: Inhibition of QPP (unknown origin)
[42] = target: T2, Prolyl endopeptidase FAP (Homo sapiens, UniProt Q12884); assay: Inhibition of FAP (unknown origin)
T2 sequence (Q12884 whole entry): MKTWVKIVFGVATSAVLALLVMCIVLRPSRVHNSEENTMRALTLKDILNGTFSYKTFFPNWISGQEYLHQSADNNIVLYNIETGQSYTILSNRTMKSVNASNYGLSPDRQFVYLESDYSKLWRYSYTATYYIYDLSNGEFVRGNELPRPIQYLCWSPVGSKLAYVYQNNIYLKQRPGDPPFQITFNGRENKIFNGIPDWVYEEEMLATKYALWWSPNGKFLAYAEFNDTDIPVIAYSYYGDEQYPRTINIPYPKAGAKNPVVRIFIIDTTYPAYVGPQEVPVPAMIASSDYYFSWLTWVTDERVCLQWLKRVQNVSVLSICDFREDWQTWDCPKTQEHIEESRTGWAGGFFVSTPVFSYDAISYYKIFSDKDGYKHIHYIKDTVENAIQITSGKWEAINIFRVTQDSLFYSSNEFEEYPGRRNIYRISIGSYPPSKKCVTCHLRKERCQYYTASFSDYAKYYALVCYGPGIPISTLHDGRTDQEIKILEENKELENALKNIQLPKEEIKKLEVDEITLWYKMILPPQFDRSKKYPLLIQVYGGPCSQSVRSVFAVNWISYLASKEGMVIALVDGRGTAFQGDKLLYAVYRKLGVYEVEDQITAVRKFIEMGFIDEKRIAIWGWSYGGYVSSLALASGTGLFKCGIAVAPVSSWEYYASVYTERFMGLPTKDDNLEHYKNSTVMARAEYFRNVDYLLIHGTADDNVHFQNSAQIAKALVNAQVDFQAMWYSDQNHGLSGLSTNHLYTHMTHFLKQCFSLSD

[43] = species on record: Mus musculus; assay: animal or person; conditions: Blood, po, 1 h, read-out: INH
[44] = species on record: Mus musculus; assay: animal or person; conditions: Blood, po, 1 h, read-out: INH; remark: listed apart in the source
[45] = species on record: Mus musculus; assay: animal or person; conditions: Plasma, po, read-out: INH

CS(=O)(=O)n1cc2c(n1)CN([C@H]1CO[C@H](c3cc(F)ccc3F)[C@@H](N)C1)C2.O=C(O)C(F)(F)F showed a clearance [1] of 1.1 mL/min/kg, a Vd [2] of 0.8 L/kg and a half-life [3] of 660 min. It also gave a Cmax [4] of 9 µM, a Tmax [5] of 1 h and a bioavailability [6] of 100%. It also gave an AUC/dose [7] of 47.8 µM·h/mg/kg, a Vd [8] of 1.3 L/kg and a Cmax [9] of 5.9 µM. For the same compound, the Tmax [10] was 1.3 h, the AUC/dose [11] was 54 µM·h/mg/kg and the clearance [12] was 0.9 mL/min/kg. It also gave a bioavailability [13] of 100% and a half-life [14] of 1320 min.
In the case of CS(=O)(=O)n1cc2c(n1)CN([C@H]1CO[C@H](c3cc(F)ccc3F)[C@@H](N)C1)C2 [OMARIGLIPTIN], the IC50 [15] is reported as > 67 µM, the IC50 [16] is reported as > 67 µM and the IC50 [17] is reported as > 67 µM. For the same compound, the IC50 [18] was > 30 µM, the IC50 [19] was > 30 µM and the IC50 [20] was > 30 µM. The concentration [21] was 521 nM, the IC50 [22] was 43.9 nM and the fraction unbound at up to 100 µM [23] was 0.38. The fraction unbound at up to 100 µM [24] was 0.15, the fraction unbound at up to 100 µM [25] was 0.43 and the fraction unbound at up to 100 µM [26] was 0.68. For the same compound, the Kp [27] was 0.6, the Kp [28] was 0.6 and the Kp [29] was 0.6. The Kp [30] was 0.6, the Activity [31] was “Non-toxic” and the Activity [32] was “Not Active”. For the same compound, the Activity [33] was “Non-toxic”, the Activity [34] was “Non-toxic” and the Activity [35] was “Toxic”. For the same compound, the Activity [36] was “Toxic”, the Activity [37] was “Toxic” and the AUC at 24 h [38] was 5000 µM·h. The Cmax [39] was 371 µM, the Tmax [40] was 2 h and the IC50 [41] was > 67 µM. The IC50 [42] was > 67 µM, the inhibition in vivo at 0.01 mg/kg [43] was 7% and the inhibition in vivo at 0.3 mg/kg [44] was 51%. For the same compound, the inhibition in vivo at 0.3 mg/kg [45] was 85%.
